Activity calls are given as the source filed them. No cut-off for these calls is given here.
Legend:
[1] = target: Mitogen-activated protein kinase kinase kinase 19 (Homo sapiens) (UniProt Q56UN5); experiment: Inhibition of YSK4 (unknown origin) assessed as remaining activity at 1 uM by Kinome scan method relative to control
[2] = target: Phosphatidylinositol 4,5-bisphosphate 3-kinase catalytic subunit delta isoform (Homo sapiens) (UniProt O00329); experiment: Inhibition of PIK3CD (unknown origin) assessed as remaining activity at 1 uM by Kinome scan method relative to control
Phosphatidylinositol 4,5-bisphosphate 3-kinase catalytic subunit delta isoform (Homo sapiens), sequence (O00329 whole entry, canonical isoform): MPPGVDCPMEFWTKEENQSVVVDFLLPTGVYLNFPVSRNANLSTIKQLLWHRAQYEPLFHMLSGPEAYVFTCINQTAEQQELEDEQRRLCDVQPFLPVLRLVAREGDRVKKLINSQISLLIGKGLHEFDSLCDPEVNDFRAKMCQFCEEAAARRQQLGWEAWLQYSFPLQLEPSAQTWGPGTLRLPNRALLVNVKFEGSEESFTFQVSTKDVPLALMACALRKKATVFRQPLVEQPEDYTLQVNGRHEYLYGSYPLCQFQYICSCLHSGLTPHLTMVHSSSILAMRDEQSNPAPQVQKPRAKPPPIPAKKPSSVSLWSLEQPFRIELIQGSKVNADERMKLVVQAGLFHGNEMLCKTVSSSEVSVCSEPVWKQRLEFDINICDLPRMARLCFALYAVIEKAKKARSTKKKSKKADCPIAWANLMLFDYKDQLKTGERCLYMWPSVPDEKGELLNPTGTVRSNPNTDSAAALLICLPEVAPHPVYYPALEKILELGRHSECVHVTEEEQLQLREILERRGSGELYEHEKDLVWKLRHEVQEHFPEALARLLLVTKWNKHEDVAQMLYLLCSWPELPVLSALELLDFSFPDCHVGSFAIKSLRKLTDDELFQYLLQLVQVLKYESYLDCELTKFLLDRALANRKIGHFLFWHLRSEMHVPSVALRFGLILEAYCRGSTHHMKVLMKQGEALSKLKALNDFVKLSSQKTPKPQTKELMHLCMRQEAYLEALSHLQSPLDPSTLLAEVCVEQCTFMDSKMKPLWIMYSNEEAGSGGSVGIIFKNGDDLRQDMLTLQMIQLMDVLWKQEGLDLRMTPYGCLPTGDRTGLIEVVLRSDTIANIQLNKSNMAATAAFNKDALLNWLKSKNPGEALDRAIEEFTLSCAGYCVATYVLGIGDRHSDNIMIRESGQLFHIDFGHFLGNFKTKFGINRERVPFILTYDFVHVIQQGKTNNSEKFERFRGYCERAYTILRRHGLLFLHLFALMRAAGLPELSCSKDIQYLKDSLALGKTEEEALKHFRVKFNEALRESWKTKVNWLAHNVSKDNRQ

[3] = target: Serine/threonine-protein kinase 24 (Homo sapiens, UniProt Q9Y6E0); experiment: Inhibition of MST3 (unknown origin) in presence of ATP by enzymatic assay
Serine/threonine-protein kinase 24, sequence (Q9Y6E0 whole entry, canonical isoform): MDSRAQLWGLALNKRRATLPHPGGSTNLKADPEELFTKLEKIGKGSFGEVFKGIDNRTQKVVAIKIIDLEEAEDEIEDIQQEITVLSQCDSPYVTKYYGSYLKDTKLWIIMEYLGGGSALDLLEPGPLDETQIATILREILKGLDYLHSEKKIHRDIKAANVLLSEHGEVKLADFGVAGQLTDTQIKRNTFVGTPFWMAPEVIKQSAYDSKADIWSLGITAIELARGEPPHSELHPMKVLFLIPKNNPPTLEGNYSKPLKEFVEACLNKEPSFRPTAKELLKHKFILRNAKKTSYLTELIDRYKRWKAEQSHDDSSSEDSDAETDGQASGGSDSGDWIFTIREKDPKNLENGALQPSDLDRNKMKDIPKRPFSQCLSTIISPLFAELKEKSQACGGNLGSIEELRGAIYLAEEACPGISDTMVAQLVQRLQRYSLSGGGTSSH

[4] = target: Phosphatidylinositol 4,5-bisphosphate 3-kinase catalytic subunit gamma isoform (Homo sapiens, UniProt P48736); experiment: Binding affinity to PIK3CG (unknown origin) assessed as dissociation constant
[5] = target: Bone morphogenetic protein receptor type-1B (Homo sapiens) (UniProt O00238); experiment: Inhibition of BMPR1B (unknown origin) assessed as remaining activity at 1 uM by Kinome scan method relative to control
Method in brief: (§1)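 Active-site-dependent competition-binding (KINOMEscan) panel of 468 kinases, test compound at 1 μM (from a 10 mM DMSO stock). Read-out is ctrl% = (test signal − positive control signal)/(negative control signal − positive control signal) × 100. DMSO is the negative control (100%) and a control compound is the positive control (0%). Lower ctrl% means tighter binding.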

[6] = Acute toxicity in wild-type mouse assessed as ratio of liver weight to body weight at 1 mg/kg,ip administrated daily for 2 months and after 2 weeks drug withdrawal; type: organism-based; conditions: in vivo, 1460 h
Method in brief: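 Liver/body weight ratio in wild-type mice after 1 mg/kg i.p. daily for 2 months, or after a further 2 weeks off drug. n = 6; means ± SD, Student's t test. Vehicle was 0.1% citric acid aqueous solution with 20% Kolliphor HS 15.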

[7] = Acute toxicity in wild-type mouse assessed as increase in Ki67-positive cells at 1 mg/kg,ip administrated twice daily for 1 to 7 days by Ki67 staining; type: organism-based, Liver; conditions: in vivo, time 1-7 day
Method in brief: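 Wild-type mice were dosed once a day before two-thirds partial hepatectomy, then given vehicle or 1 mg/kg i.p. twice per day. Ki67-positive cells were counted in liver sections over postoperative days 1 to 7, n = 5; means ± SD, Student's t test.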

[8] = target: Receptor-interacting serine/threonine-protein kinase 2 (Homo sapiens) (UniProt O43353); experiment: Inhibition of RIPK2 (unknown origin) assessed as remaining activity at 1 uM by Kinome scan method relative to control
[9] = target: 1-phosphatidylinositol 3-phosphate 5-kinase (Homo sapiens) (UniProt Q9Y2I7); experiment: Inhibition of PIKFYVE (unknown origin) assessed as remaining activity at 1 uM by Kinome scan method relative to control
1-phosphatidylinositol 3-phosphate 5-kinase (Homo sapiens), sequence (Q9Y2I7 whole entry): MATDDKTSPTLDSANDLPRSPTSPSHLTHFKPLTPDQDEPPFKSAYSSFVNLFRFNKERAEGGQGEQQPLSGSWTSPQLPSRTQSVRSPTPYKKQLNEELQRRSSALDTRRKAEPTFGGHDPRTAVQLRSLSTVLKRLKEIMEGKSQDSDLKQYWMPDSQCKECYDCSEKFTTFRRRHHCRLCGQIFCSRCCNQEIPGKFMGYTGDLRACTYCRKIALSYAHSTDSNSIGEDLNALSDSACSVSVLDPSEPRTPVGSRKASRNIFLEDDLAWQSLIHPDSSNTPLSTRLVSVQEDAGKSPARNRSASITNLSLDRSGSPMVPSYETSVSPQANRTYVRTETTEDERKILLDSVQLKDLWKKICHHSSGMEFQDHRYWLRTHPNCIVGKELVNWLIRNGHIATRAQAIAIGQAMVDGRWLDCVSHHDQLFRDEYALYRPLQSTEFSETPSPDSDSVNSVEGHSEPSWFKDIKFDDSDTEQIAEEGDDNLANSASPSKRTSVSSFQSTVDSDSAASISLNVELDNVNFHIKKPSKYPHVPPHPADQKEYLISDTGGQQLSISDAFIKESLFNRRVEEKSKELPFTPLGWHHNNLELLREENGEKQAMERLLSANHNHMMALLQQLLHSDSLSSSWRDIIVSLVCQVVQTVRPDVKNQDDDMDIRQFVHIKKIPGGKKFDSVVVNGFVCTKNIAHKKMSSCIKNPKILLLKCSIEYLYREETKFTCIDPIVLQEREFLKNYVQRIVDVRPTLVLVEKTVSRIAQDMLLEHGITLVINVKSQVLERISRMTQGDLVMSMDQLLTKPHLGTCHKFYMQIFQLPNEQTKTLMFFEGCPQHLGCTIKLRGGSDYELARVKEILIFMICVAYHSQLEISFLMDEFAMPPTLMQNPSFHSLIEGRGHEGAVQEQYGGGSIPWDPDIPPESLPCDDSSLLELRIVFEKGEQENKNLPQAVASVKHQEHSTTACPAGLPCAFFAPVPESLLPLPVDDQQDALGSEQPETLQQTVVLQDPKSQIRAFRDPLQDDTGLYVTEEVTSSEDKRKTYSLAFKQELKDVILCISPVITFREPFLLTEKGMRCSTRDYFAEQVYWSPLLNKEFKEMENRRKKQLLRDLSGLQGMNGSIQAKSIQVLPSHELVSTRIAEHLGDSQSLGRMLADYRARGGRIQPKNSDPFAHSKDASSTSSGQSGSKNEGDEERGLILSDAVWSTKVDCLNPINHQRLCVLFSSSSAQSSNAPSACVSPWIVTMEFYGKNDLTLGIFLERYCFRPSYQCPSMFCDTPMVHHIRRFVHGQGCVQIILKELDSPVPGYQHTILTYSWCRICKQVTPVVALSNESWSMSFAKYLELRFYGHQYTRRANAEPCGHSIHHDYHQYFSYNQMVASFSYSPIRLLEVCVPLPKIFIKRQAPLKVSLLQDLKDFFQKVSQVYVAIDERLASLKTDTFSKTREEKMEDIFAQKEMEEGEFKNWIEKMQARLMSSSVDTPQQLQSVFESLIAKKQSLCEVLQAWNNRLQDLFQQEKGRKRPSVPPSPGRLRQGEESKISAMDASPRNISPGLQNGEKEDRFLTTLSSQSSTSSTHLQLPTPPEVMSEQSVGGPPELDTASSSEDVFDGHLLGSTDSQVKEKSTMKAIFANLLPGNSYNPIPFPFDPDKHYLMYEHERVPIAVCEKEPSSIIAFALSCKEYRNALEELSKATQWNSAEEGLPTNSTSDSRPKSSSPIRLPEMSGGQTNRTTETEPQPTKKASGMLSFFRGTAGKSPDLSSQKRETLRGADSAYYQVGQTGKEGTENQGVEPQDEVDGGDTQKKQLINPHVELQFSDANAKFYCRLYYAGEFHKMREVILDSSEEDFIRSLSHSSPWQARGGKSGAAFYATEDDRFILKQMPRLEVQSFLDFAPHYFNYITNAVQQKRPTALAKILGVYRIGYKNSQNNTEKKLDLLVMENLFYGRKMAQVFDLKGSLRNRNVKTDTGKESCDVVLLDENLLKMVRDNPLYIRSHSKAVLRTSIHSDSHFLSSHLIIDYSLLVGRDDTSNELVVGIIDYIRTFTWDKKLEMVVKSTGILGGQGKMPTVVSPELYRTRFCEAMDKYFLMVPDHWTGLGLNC

[10] = target: Phosphatidylinositol 5-phosphate 4-kinase type-2 beta (Homo sapiens) (UniProt P78356); experiment: Inhibition of PIP5K2B (unknown origin) assessed as remaining activity at 1 uM by Kinome scan method relative to control
HepG2 = experiment: Induction of apoptosis in human HepG2 cells overexpressing MST2 assessed as late apoptosis cells at 3 uM by annexinV staining (Rvb =2.01 %); type: functional
[11] = target: Receptor-type tyrosine-protein kinase FLT3 (Homo sapiens) (UniProt P36888); experiment: Inhibition of FLT3-autoinnibited (unknown origin) assessed as remaining activity at 1 uM by Kinome scan method relative to control
[12] = target: Fibroblast growth factor receptor 2 (Homo sapiens) (UniProt P21802); experiment: Inhibition of FGFR2 (unknown origin) assessed as remaining activity at 1 uM by Kinome scan method relative to control
RAW264.7 = experiment: Inhibition of MST1/2 (unknown origin) in mouse RAW264.7 cells assessed as H2O2 stimulated MST1/2 autophosphorylation level at 1 to 3 uM by immunoblot analysis; type: cell-based; conditions: dose 1-3 µM
[13] = target: Calcium/calmodulin-dependent protein kinase type II subunit gamma (Homo sapiens) (UniProt Q13555); experiment: Inhibition of CAMK2G (unknown origin) assessed as remaining activity at 1 uM by Kinome scan method relative to control
Calcium/calmodulin-dependent protein kinase type II subunit gamma (Homo sapiens), sequence (Q13555 whole entry): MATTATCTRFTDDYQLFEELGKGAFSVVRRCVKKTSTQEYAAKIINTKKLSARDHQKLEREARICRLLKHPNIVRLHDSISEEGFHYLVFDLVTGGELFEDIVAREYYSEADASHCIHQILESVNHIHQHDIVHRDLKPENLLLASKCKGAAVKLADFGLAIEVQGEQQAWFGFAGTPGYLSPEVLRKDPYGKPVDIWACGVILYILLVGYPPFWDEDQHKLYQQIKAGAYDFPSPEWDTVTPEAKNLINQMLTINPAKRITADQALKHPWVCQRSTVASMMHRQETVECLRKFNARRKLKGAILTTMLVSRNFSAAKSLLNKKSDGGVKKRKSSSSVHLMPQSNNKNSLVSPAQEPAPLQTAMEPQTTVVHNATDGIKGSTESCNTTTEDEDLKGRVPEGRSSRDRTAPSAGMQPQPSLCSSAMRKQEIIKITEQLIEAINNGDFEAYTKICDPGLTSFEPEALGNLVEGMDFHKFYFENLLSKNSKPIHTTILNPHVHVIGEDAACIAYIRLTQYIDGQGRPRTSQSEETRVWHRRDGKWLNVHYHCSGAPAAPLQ
Method in brief: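 Active-site-dependent competition-binding profiling (KINOMEscan) at 1 μM against a 468-kinase panel; compound supplied from a 10 mM DMSO stock. Read-out is ctrl% = (test signal − positive control signal)/(negative control signal − positive control signal) × 100. DMSO is the negative control (100%) and a control compound the positive control (0%). Lower ctrl% means tighter binding.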

[14] = Half life in male Sprague-Dawley rat at 10 mg/kg, po measured for 24 hrs by LC-MS/MS analysis; type: ADME, organism-based; conditions: in vivo
Method in brief: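 Sprague-Dawley rats, single intravenous or oral dose. Parameters (half-life, AUC, bioavailability) reported in a supplementary table.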

[15] = test system: Epidermal growth factor receptor (Homo sapiens), P00533 [G719S]; experiment: Inhibition of EGFR G719S mutant (unknown origin) assessed as remaining activity at 1 uM by Kinome scan method relative to control
[16] = target: Wee1-like protein kinase (Homo sapiens) (UniProt P30291); experiment: Inhibition of WEE1 (unknown origin) assessed as remaining activity at 1 uM by Kinome scan method relative to control
[17] = target: Glycogen synthase kinase-3 alpha (Homo sapiens) (UniProt P49840); experiment: Inhibition of GSK3alpha (unknown origin) assessed as remaining activity at 1 uM by Kinome scan method relative to control
[18] = target: Myosin light chain kinase (Homo sapiens) (UniProt Q32MK0); experiment: Inhibition of MLCK (unknown origin) assessed as remaining activity at 1 uM by Kinome scan method relative to control
[19] = Inhibition of phosphorylated ABL1 T315I mutant (unknown origin) in presence of ATP by enzymatic assay; set-up: species or system Homo sapiens
[20] = target: Serine/threonine-protein kinase WNK4 (Homo sapiens) (UniProt Q96J92); experiment: Inhibition of WNK4 (unknown origin) assessed as remaining activity at 1 uM by Kinome scan method relative to control
[21] = target: Ribosomal protein S6 kinase alpha-6 (Homo sapiens) (UniProt Q9UK32); experiment: Inhibition of C-terminal kinase domain RSK4 (unknown origin) assessed as remaining activity at 1 uM by Kinome scan method relative to control; method in brief: as §1
[22] = target: Tyrosine-protein kinase ABL1 (Homo sapiens, UniProt P00519, M351T); experiment: Binding affinity to phosphorylated ABL1 M351T mutant (unknown origin) assessed as dissociation constant
[23] = target: Serine/threonine-protein kinase PAK 3 (Homo sapiens) (UniProt O75914); experiment: Inhibition of PAK3 (unknown origin) assessed as remaining activity at 1 uM by Kinome scan method relative to control
Serine/threonine-protein kinase PAK 3 (Homo sapiens), sequence (O75914 whole entry, looked up): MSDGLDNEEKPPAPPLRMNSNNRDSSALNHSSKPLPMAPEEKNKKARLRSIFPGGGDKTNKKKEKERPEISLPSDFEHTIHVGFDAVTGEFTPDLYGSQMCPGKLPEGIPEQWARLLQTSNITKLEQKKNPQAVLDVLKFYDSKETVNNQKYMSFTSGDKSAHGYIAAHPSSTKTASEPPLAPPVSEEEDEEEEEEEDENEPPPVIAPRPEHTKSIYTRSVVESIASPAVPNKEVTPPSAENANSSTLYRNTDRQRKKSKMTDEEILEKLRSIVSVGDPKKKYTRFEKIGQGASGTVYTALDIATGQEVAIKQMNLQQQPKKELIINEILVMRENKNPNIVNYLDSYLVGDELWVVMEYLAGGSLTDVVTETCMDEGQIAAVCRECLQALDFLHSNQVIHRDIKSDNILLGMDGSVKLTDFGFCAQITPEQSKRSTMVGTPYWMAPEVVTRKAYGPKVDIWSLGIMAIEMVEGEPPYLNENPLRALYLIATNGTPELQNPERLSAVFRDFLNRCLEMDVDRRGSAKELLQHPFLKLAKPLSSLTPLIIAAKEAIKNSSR

[24] = target: Insulin-like growth factor 1 receptor (Homo sapiens) (UniProt P08069); experiment: Inhibition of IGF1R (unknown origin) assessed as remaining activity at 1 uM by Kinome scan method relative to control
[25] = target: Ankyrin repeat and protein kinase domain-containing protein 1 (Homo sapiens) (UniProt Q8NFD2); experiment: Inhibition of ANKK1 (unknown origin) assessed as remaining activity at 1 uM by Kinome scan method relative to control; method in brief: as §1
[26] = target: Ephrin type-B receptor 3 (Homo sapiens) (UniProt P54753); experiment: Inhibition of EPHB3 (unknown origin) assessed as remaining activity at 1 uM by Kinome scan method relative to control

CN1C(=O)c2sccc2N(C)c2nc(Nc3ccc(S(N)(=O)=O)cc3)ncc21
Activity [1]: 42%
Activity [2]: 47%
IC50 [3]: 0.0448 µM
Kd [4]: 0.0048 µM
Activity [5]: 26%
Activity [6]: Toxic
Activity [7]: Non-Toxic
Activity [8]: 100%
Activity [9]: 64%
Activity [10]: 100%
Activity (HepG2): 1.54%
Activity [11]: 100%
Activity [12]: 100%
inhibition (RAW264.7): Active
Activity [13]: 100%
half-life [14]: 5.18 h
Activity [15]: 78%
Activity [16]: 100%
Activity [17]: 100%
Activity [18]: 87%
IC50 [19]: 0.0166 µM
Activity [20]: 95%
Activity [21]: 93%
Kd [22]: 0.042 µM
Activity [23]: 100%
Activity [24]: 94%
Activity [25]: 41%
Activity [26]: 95%

From ChEMBL document CHEMBL5705905, “Pharmacological targeting of kinases MST1 and MST2 augments tissue repair and regeneration” (Sci Transl Med, 2016)
